Measurements from ChEMBL document CHEMBL5715960, “Epigenetic Co-Deregulation of EZH2/TET1 is a Senescence-Countering, Actionable Vulnerability in Triple-Negative Breast Cancer” (Theranostics, 2019).
Activity calls are given as the source filed them. The calls are words filed in the database; no cut-off is given here.

What was measured:
MDA-MB-436 [1] = assay: Antiproliferative activity against human MDA-MB-436 cells at 0.5 to 2 uM for 2 days by Guava viacount assay; assay type: functional, cell-based; settings: dose 0.5-2 µM, time 2.0 day
Procedure, shortened: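 Cells plated at 2 × 10^4 (24-well) or 1 × 10^5 (12-well), exposed to a range of GSK343 concentrations for 2 days against DMSO solvent control; cell number and viability read by Guava ViaCount flow cytometry, relative to DMSO. Triplicate; mean ± SD.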

MDA-MB-436 [2] = assay: Induction of cell cycle arrest in human MDA-MB-436 cells assessed as accumulation of cells at S phase measured at 2 uM by BrdU/PI staining based flow cytometric analysis (reference value: 39.5%); assay type: functional
BT-474 [3] = assay: Induction of cell cycle arrest in human BT-474 cells assessed as accumulation of cells at S phase measured at 2 uM by BrdU/PI staining based flow cytometric analysis (reference value: 28.6%); assay type: functional
BT-474 [4] = assay: Induction of cell cycle arrest in human BT-474 cells assessed as accumulation of cells at G1 phase measured at 2 uM by BrdU/PI staining based flow cytometric analysis (reference value: 60.8%); assay type: functional
MCF7 [5] = assay: Induction of cell cycle arrest in human MCF7 cells assessed as accumulation of cells at G1 phase measured at 2 uM by BrdU/PI staining based flow cytometric analysis (reference value: 65.2%); assay type: functional
MDA-MB-231 [6] = assay: Antiproliferative activity in human MDA-MB-231 cells assessed as increase in SA-beta-gal positive cells at 2 uM for 5 days by SA-beta-gal staining analysis; assay type: functional, cell-based; settings: time 5.0 day
Procedure, shortened: (§1)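 GSK343 2 µM or DMSO for 5 days, then chromogenic SA-β-gal staining and counting of positive cells. Triplicate; mean ± SD.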

MDA-MB-436 [7] = assay: Antiproliferative activity in human MDA-MB-436 cells assessed as increase in SA-beta-gal positive cells at 2 uM for 5 days by SA-beta-gal staining analysis; assay type: functional, cell-based; settings: time 5.0 day; procedure, shortened: as §1
MDA-MB-361 = assay: Antiproliferative activity in human MDA-MB-361 cells assessed as increase in SA-beta-gal positive cells at 2 uM for 5 days by SA-beta-gal staining analysis; assay type: toxicity, cell-based; settings: mda-mb-361, 120 h, time 5 day; procedure, shortened: as §1
BT-474 [8] = assay: Antiproliferative activity in human BT-474 cells assessed as increase in SA-beta-gal positive cells at 2 uM for 5 days by SA-beta-gal staining analysis; assay type: toxicity, cell-based; settings: bt-474, 120 h, time 5 day; procedure, shortened: as §1
MDA-MB-436 [9] = assay: Antiproliferative activity against human MDA-MB-436 cells assessed as increase in global H3K9me3 expression level by immunoblot analysis; assay type: functional, cell-based
Procedure, shortened: (§2)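 Cells exposed to GSK343 at 2 µM (standard level unless stated otherwise), lysed and immunoblotted; α-tubulin and total H3 as loading controls.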

MDA-MB-231 [10] = assay: Antiproliferative activity against human MDA-MB-231 cells assessed as downregulation of PCNA by immunoblot analysis; assay type: functional, cell-based; procedure, shortened: as §2
MDA-MB-436 [11] = assay: Upregulation of CDKN1A gene in human MDA-MB-436 cells at 2 uM by qRT-PCR analysis; assay type: functional, cell-based
Procedure, shortened: (§3)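 Relative transcript levels measured by qRT-PCR in cells treated with 2 µM inhibitor, normalised to DMSO-treated control cells. Triplicate experiments unless stated otherwise; mean ± SD reported; unpaired two-tailed Student's t-test at p < 0.05.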

MCF7 [12] = assay: Upregulation of CDKN1A gene in human MCF7 cells at 2 uM by qRT-PCR analysis; assay type: functional, cell-based; procedure, shortened: as §3
MDA-MB-436 [13] = assay: Downregulation of EZH2 in human MDA-MB-436 cells at 2 uM for 2 days by immunoblot analysis; assay type: functional, cell-based; settings: time 2.0 day
MDA-MB-436 [14] = assay: Upregulation of […] signalling in human MDA-MB-436 cells at 2 uM for 2 days by immunoblot analysis; assay type: functional, cell-based; settings: time 2.0 day
MDA-MB-436 [15] = assay: Downregulation of E2F1 in human MDA-MB-436 cells at 2 uM for 2 days by immunoblot analysis; assay type: functional, cell-based; settings: time 2.0 day
MDA-MB-231 [16] = assay: Downregulation of EZH2 transcription in human MDA-MB-231 cells at 2 uM for 2 days by immunoblot analysis; assay type: functional, cell-based; settings: time 2.0 day
MDA-MB-436 [17] = assay: Effect on […] in human MDA-MB-436 cells assessed as repression in TET1 promoter EZH2 by ChiP-qPCR analysis; assay type: functional, cell-based
Procedure, shortened: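 Cells treated with GSK343 or DMSO; chromatin immunoprecipitated with anti-EZH2 or anti-H3K27me3 antibody and quantified by qPCR with primers for the TET1 promoter; input as internal control, IgG as negative control.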

MDA-MB-231 [18] = assay: Antiproliferative activity in human MDA-MB-231 cells expressing vector assessed as increase in SA-beta-gal positive cells by SA-beta-gal staining analysis (reference value: 6.5+/-4%); assay type: functional
MDA-MB-436 [19] = assay: Antiproliferative activity in human MDA-MB-436 cells expressing vector assessed as increase in SA-beta-gal positive cells by SA-beta-gal staining analysis (reference value: 10.3+/-3.7%); assay type: functional
MDA-MB-231 [20] = assay: Effect on human MDA-MB-231 cells expressing shTET1 assessed as reduction in cyclinA by immunoblot analysis; assay type: functional, cell-based
MDA-MB-231 [21] = assay: Effect on human MDA-MB-231 cells expressing shTET1 assessed as increase in p21 cascade by immunoblot analysis; assay type: functional, cell-based
MDA-MB-436 [22] = assay: Effect on human MDA-MB-436 cells expressing shTET1 assessed as increase in p21 cascade by immunoblot analysis; assay type: functional, cell-based
MDA-MB-231 [23] = assay: Cytotoxicity against human MDA-MB-231 cells assessed as killing of cells at 2 uM in presence of adriamycin; assay type: functional, cell-based
Procedure, shortened: (§4)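 Viability after a range of adriamycin concentrations given alone or together with 2 µM GSK343, measured by Guava ViaCount; mean ± SD.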

MDA-MB-436 [24] = assay: Cytotoxicity against human MDA-MB-436 cells assessed as killing of cells at 2 uM in presence of adriamycin; assay type: functional, cell-based; procedure, shortened: as §4
MDA-MB-231 [25] = assay: Effect on human MDA-MB-231 cells assessed as increase in TET1 level at 2 uM in presence of adriamycin by immunoblot analysis; assay type: functional, cell-based
Procedure, shortened: (§5)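 Immunoblot of MDA-MB-231 and MCF7 lysates after 0.005 µg/ml adriamycin with or without 2 µM GSK343, or DMSO. α-Tubulin and total H3 used as loading controls.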

MCF7 [26] = assay: Effect on human MCF7 cells assessed as increase in TET1 level at 2 uM in presence of adriamycin by immunoblot analysis; assay type: functional, cell-based; procedure, shortened: as §5
MDA-MB-231 [27] = assay: Effect on human MDA-MB-231 cells assessed as apoptotic phenotype by measuring increase in BIM expression level at 2 uM in presence of adriamycin by immunoblot analysis; assay type: functional, cell-based
Procedure, shortened: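 Immunoblot of cell lysates after 0.05 µg/ml adriamycin alone, with 2 µM GSK343, or DMSO. α-Tubulin and total H3 used as loading controls.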

MDA-MB-231 [28] = assay: In vivo activation of TET1 in Crl:NU-Foxn1-nu/nu mouse xenografted with human MDA-MB-231 cells at 5 mg/kg, ip in presence of adriamycin treated for 21 days; assay type: functional, organism-based; settings: time 21.0 day
MDA-MB-436 [29] = assay: In vivo activation of TET1 in Crl:NU-Foxn1-nu/nu mouse xenografted with human MDA-MB-436 cells at 5 mg/kg, ip in presence of adriamycin treated for 21 days; assay type: functional, organism-based; settings: time 21.0 day
MDA-MB-231 [30] = assay: Effect on human MDA-MB-231 cells assessed as increase in TET1 protein level by qRT-PCR analysis

Which results are given for `CCCc1cc(C)[nH]c(=O)c1CNC(=O)c1cc(-c2ccnc(N3CCN(C)CC3)c2)cc2c1cnn2C(C)C`?
Activity (MDA-MB-436 [1]): Active; Activity (MDA-MB-436 [2]): 15.2%; Activity (BT-474 [3]): 26.8%; Activity (BT-474 [4]): 56.8%; Activity (MCF7 [5]): 66.1%; Activity (MDA-MB-231 [6]): Active; Activity (MDA-MB-436 [7]): Active; Activity (MDA-MB-361): Non-Toxic; Activity (BT-474 [8]): Non-Toxic; Activity (MDA-MB-436 [9]): Active; Activity (MDA-MB-231 [10]): Active; Activity (MDA-MB-436 [11]): Active; Activity (MCF7 [12]): inactive; Activity (MDA-MB-436 [13]): Active; Activity (MDA-MB-436 [14]): Active; Activity (MDA-MB-436 [15]): Active; Activity (MDA-MB-231 [16]): Active; Activity (MDA-MB-436 [17]): Active; Activity (MDA-MB-231 [18]): 45.6%; Activity (MDA-MB-436 [19]): 46.4%; Activity (MDA-MB-231 [20]): inactive; Activity (MDA-MB-231 [21]): inactive; Activity (MDA-MB-436 [22]): inactive; Activity (MDA-MB-231 [23]): Active; Activity (MDA-MB-436 [24]): Active; Activity (MDA-MB-231 [25]): Active; Activity (MCF7 [26]): inactive; Activity (MDA-MB-231 [27]): Active; Activity (MDA-MB-231 [28]): Active; Activity (MDA-MB-436 [29]): Active; Activity (MDA-MB-231 [30]): Active
